Where two headings read alike, the source gives them in different places. Non-standard residues stand in square brackets, D forms with d. Residues, ends and D or L forms follow the SMILES beside them. ξ: configuration not given here. Aoe = N[C@@H](CCCCCC(=O)[C@@H]1CO1)C(=O)O; Aoe(9ξ) = N[C@@H](CCCCCC(=O)C1CO1)C(=O)O; Pip = O=C(O)[C@@H]1CCCCN1
What was measured:
[1] = tested on: acetyl-histone H4 in 3D7 parasite culture; assay: Immunoblot of histone H4 hyperacetylation; format: cell-based, Plasmodium falciparum; settings: 3D7 trophozoites, 5× EC50, 4 h, versus DMSO
recombinant PfHDAC1 = target: T1, recombinant PfHDAC1 (Plasmodium falciparum, UniProt Q7K6A1); assay: biochemical
T1 sequence (Q7K6A1 1-449): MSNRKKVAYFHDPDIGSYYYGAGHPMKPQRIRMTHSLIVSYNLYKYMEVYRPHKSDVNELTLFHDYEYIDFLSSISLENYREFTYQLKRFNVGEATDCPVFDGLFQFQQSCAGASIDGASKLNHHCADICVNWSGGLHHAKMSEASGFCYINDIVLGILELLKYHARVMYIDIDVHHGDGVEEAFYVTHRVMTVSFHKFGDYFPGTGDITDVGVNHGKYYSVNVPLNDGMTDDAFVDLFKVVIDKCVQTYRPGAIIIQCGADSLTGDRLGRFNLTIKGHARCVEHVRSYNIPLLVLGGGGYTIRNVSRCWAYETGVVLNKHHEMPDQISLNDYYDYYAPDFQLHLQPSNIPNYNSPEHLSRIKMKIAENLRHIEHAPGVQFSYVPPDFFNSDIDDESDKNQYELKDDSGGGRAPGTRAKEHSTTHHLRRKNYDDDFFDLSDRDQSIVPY

[2] = tested on: synchronous Dd2 parasites; assay: Stage specific inhibition assay; format: cell-based, Plasmodium falciparum; settings: 5 × EC50, synchronous Dd2
Summary of the method: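 Stage development assessed by Giemsa smears at every condition and time point, plus flow cytometry. Flow samples fixed in 4% paraformaldehyde for 30 min at 37°C, washed 3x in PBS, held at 4°C, then resuspended in 0.25% Triton X-100 and shaken at 500 RPM for 10 min. Parasites gated against an uninfected RBC control; treated-culture histograms overlaid on vehicle-treated culture.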

[3] = tested on: histone H4 acetylation in Plasmodium culture; assay: Immunofluorescence assay with anti-acetyl histone H4; format: cell-based, Plasmodium falciparum; settings: synchronous cultures, 5x EC50
[4] = tested on: HepG2 hepatocarcinoma cells; assay: MTS human cell cytotoxicity assay; format: cell-based; settings: for EC50: read-out: HepG2 EC50
P. falciparum strain Dd2 = assay: SYBR Green I fluorescence antiplasmodial assay, Dd2; format: cell-based, Plasmodium falciparum
[5] = tested on: asynchronous P. falciparum Dd2 parasites; assay: Rate of killing assay with compound wash-off; format: cell-based, Plasmodium falciparum; settings: 10 × EC50, exposure 24 or 48 h, then wash-off
P. falciparum 3D7 = settings: read-out: P. falciparum 3D7 EC50; literature values; cited from earlier work
[6] = 48 h treatment, MTS, mean of triplicate ± SE/SEM
[7] = read-out: PfHDAC1 IC50, recombinant enzyme, 2 h at 37°C, mean of duplicate ± SEM

## O=C(CCCCCCC(=O)Nc1ccccc1)NO [SAHA, suberanilohydroxamic acid]
[1]
  histone H4 acetylation (Western blot): hyperacetylation
Recombinant PfHDAC1
  IC50: 92 ± 20 nM
[2]
  effect of treatment at 6 HPI: resemble late trophozoite
  effect of treatment at 42 HPI: partially inhibited at schizogony
[3]
  histone H4 acetylation (immunofluorescence): noticeable increase in histone H4 acetylation

## Deoxy-WF 20782B [Compound 5]
[4]; [6]
  EC50: 880 ± 50 nM
P. falciparum strain Dd2; ethyl analog versus analogs with epoxide or alcohol at R1
  fold increase in EC50 compared with epoxide or alcohol R1 analogs: 2–6 fold

## WF 27082F [Compound 4]
[4]; [6]
  EC50: 150 ± 40 nM

## CC(C)C[C@@H]1NC(=O)[C@@H](Cc2ccccc2)NC(=O)[C@H](CCCCCC(=O)C2CO2)NC(=O)[C@@H]2CCCCN2C1=O (some centres unmarked) [Compound 11, WF-3161] (cyclo(L[Pip][Aoe(9ξ)][dF]))
Recombinant PfHDAC1; [7]
  IC50: 2 ± 2 nM
[4]; [6]
  EC50: 22000 ± 900 nM

## FR235222 [Compound 3]
[4]; [6]
  EC50: 260 ± 60 nM
[5]
  killing profile: plasmodistatic

## CC1(C)NC(=O)[C@H](CCCCCC(=O)[C@H]2CO2)NC(=O)[C@H]2CCCN2C(=O)[C@H](Cc2ccccc2)NC1=O [Compound 1, chlamydocin]
[4]; HepG2 EC50 / average of Dd2 EC50 and 3D7 EC50
  Selectivity Index (SI): 17
[4]; Homo sapiens, HepG2, 48 h
  EC50: 530 ± 7 nM
P. falciparum strain Dd2; Plasmodium falciparum, DD2, 72 h, read-out: Dd2 EC50
  EC50: 31 ± 7 nM

## C[C@@H]1NC(=O)[C@H](CCCCCC(=O)[C@@H]2CO2)NC(=O)[C@H]2CCCN2C(=O)[C@H](Cc2ccccc2)NC1=O [Compound 2, 1-alaninechlamydocin] (cyclo(AF[dP][Aoe]))
[1]
  histone H4 acetylation (Western blot): hyperacetylation
[4]; [6]
  EC50: 38 ± 6 nM

## NA 1309 [Compound 7]
Recombinant PfHDAC1; [7]
  IC50: 6300 ± 800 nM
[4]; [6]
  EC50: > 25000 nM

## C[C@@H]1NC(=O)[C@H]2CCCN2C(=O)[C@H](CCCCCC(=O)[C@@H]2CO2)NC(=O)[C@@H](C)NC1=O [HC toxin]
P. falciparum 3D7
  EC50: 29 ± 2 nM

Source: paper PMC8822587 (ACS infectious diseases, 2021)
